Assay results published in ChEMBL document CHEMBL1157903, “Synthesis and structure-activity relationships of 2-aryl-4-oxazolylmethoxy benzylglycines and 2-aryl-4-thiazolylmethoxy benzylglycines as novel, potent PPARalpha selective activators- PPARalpha and PPARgamma selectivity modulation” (Bioorg Med Chem Lett, 2010).

Tests used:
Hamster [1] = assay: Induction of PDK4 mRNA level in hamster liver at 10 mg/kg, po after 6 hrs relative to fenofibrate; assay type: functional, Cricetinae
In short: (§1)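 Single oral dose of 10 mpk in hamsters, with fenofibrate reference at 100 mpk. Liver PDK4 and HD mRNA measured at 6 h post-dose. Values expressed relative to fenofibrate, set as 100%.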

[2] = Drug level in hamster liver at 10 mg/kg, po; assay type: ADME, organism-based; parameters: dose 10 mg/kg, route oral; details: cricetinae, in vivo, read-out: Drug uptake
In short: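 High-fat-fed hamsters (2 weeks on diet), 10 mg/kg po once daily for 21 days (n = 8). Vehicle: 5% cremophor/10% NMP/5% EtOH/80% water. Liver drug level taken 1 h post-dose in the fed state.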

[3] = Half life in Sprague-Dawley rat at 5 mg/kg, iv and 10 mg/kg, po; assay type: ADME, organism-based; details: in vivo
In short: (§2)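 Male Sprague-Dawley rats (n = 2) given 5 mg/kg IV and 10 mg/kg PO. Vehicle: 10% NMP, 20% PEG-400, 70% potassium phosphate buffer.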

[4] = Clearance in Sprague-Dawley rat at 5 mg/kg, iv and 10 mg/kg, po; assay type: ADME, organism-based; details: in vivo; in short: as §2
[5] = molecular target: T1, Peroxisome proliferator-activated receptor gamma (Homo sapiens) (UniProt P37231); assay: Agonist activity against human Gal4-fussed PPARgamma by luciferase reporter gene assay relative to rosiglitazone
T1 sequence (whole entry): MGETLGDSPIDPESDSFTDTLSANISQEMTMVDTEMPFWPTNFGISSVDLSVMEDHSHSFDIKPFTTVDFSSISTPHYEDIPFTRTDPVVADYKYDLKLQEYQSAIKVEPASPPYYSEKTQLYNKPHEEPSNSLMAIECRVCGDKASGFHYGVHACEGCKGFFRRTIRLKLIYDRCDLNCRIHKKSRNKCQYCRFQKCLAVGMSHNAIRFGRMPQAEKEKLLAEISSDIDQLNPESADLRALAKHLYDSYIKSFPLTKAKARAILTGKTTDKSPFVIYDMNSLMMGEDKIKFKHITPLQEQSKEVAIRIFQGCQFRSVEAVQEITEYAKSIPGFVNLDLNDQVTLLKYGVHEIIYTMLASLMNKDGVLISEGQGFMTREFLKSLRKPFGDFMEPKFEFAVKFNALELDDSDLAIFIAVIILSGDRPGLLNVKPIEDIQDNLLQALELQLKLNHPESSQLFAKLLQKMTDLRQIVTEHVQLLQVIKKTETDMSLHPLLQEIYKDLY

Hamster [6] = assay: Antidyslipidemic activity in hamster assessed as decrease in triglyceride level at 10 mg/kg, po; assay type: functional, Cricetinae; parameters: scale not given: the % may be the effect or the level left
In short: (§3)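 Hamsters kept on high-fat diet for 2 weeks, then dosed 10 mg/kg by oral gavage once daily for 21 days (n = 8). Vehicle: 5% cremophor, 10% NMP, 5% EtOH, 80% water. HDL-c and TG measured at study end. Statistics by Dunnett test, p < 0.05.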

[7] = Volume of distribution at steady state Sprague-Dawley rat at 5 mg/kg, iv and 10 mg/kg, po; assay type: ADME, organism-based; details: in vivo, read-out: Vdss; in short: as §2
[8] = molecular target: T2, Peroxisome proliferator-activated receptor alpha (Homo sapiens, UniProt Q07869); assay: Agonist activity against human Gal4-fussed PPARalpha in HEK293 cells by luciferase reporter gene assay; assay type: functional, cell-based
T2 sequence (Q07869 whole entry): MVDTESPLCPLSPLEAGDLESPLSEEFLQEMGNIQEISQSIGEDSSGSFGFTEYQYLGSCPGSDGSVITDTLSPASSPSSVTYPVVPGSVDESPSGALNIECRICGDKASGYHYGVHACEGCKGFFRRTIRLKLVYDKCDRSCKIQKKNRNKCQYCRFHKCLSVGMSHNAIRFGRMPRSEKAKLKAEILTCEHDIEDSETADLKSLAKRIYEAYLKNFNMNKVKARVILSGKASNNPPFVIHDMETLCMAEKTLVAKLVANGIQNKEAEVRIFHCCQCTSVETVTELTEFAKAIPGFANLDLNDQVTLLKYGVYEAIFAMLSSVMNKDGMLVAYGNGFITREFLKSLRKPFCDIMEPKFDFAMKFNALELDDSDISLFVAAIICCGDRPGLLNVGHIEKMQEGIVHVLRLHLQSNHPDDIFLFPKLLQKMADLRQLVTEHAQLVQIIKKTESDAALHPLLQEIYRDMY
In short: (§4)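 Transactivation assay in HEK293 cells with a luciferase reporter. After cell lysis, luciferin is added and luminescence is read. EC50 is the ligand concentration giving half-maximal fold induction. Maximal efficacy is expressed as % of standards, with fenofibrate at 100 µM = 100% for PPARα and rosiglitazone at 1 µM = 100% for PPARγ. Data are normalized to known agonists at 1 µM.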

[9] = Agonist activity at hamster PPARalpha; assay type: functional, Cricetulus griseus
[10] = Mean retention time in Sprague-Dawley rat at 5 mg/kg, iv and 10 mg/kg, po; assay type: ADME, organism-based; details: in vivo; in short: as §2
Cricetulus griseus = organism: Cricetulus griseus; assay: Agonist activity at hamster PPARalpha relative to fenofibrate; assay type: functional
[11] = molecular target: T3, Peroxisome proliferator-activated receptor alpha (Homo sapiens) (UniProt Q07869); assay: Agonist activity against human Gal4-fussed PPARalpha by luciferase reporter gene assay relative to finofibrate; assay type: functional
T3 sequence (whole entry): T2 sequence (Q07869 whole entry)
In short: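 Gal4-fused human PPARα transactivation in HEK293 cells with a luciferase reporter, read as luminescence after cell lysis and luciferin addition. EC50 is the ligand concentration (µM) giving half-maximal fold induction. Maximal efficacy is expressed as a percentage of fenofibrate at 100 µM (set as 100%). Intrinsic activity is the response at 1 µM as a percentage of the standard at 1 µM.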

Hamster [12] = assay: Induction of hydrase mRNA level in hamster liver at 10 mg/kg, po after 6 hrs relative to fenofibrate; assay type: functional, Cricetinae; in short: as §1
[13] = Oral bioavailability in Sprague-Dawley rat at 10 mg/kg; assay type: ADME, organism-based; details: in vivo
In short: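 Male Sprague-Dawley rats (n = 2). Oral dose 10 mg/kg, with 5 mg/kg IV for comparison. Vehicle: 10% NMP, 20% PEG-400, 70% potassium phosphate buffer.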

[14] = molecular target: T4, Peroxisome proliferator-activated receptor gamma (Homo sapiens, UniProt P37231); assay: Agonist activity against human Gal4-fussed PPARgamma in HEK293 cells by luciferase reporter gene assay; assay type: functional, cell-based; in short: as §4
T4 sequence (P37231 whole entry): T1 sequence (whole entry)

Hamster [15] = assay: Antidyslipidemic activity in hamster assessed as decrease in HDL level at 10 mg/kg, po; assay type: functional, Cricetinae; parameters: scale not given: the % may be the effect or the level left; in short: as §3
[16] = Drug level in hamster plasma at 10 mg/kg, po; assay type: ADME, organism-based; parameters: dose 10 mg/kg, route oral; details: cricetinae, in vivo, read-out: Drug uptake
In short: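 High-fat-fed hamsters (2 weeks on diet), 10 mg/kg po once daily for 21 days (n = 8). Vehicle: 5% cremophor/10% NMP/5% EtOH/80% water. Plasma drug level taken in the fasted state at 18 h post-dose.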

Row | SMILES | Emax [5] | EC50 [8] | Emax [11] | EC50 [14] | other results
1 | C[C@@H](c1cccc(OCc2coc(-c3ccc(Cl)cc3)n2)c1)N(CC(=O)O)C(=O)Oc1ccccc1 | 43% | 145 nM | 53% | 1690 nM | –
2 | COC(=O)N(CC(=O)O)Cc1cccc(OCc2csc(-c3ccccc3)n2)c1 | – | 304 nM | 70% | > 25000 nM | –
3 | COC(=O)N(CC(=O)O)Cc1cccc(OCc2coc(-c3ccc(F)c(Cl)c3)n2)c1 | 54% | 395 nM | 97% | 6390 nM | –
4 | COC(=O)N(CC(=O)O)Cc1cccc(OCc2coc(-c3cccc(C)c3)n2)c1 | – | 451 nM | 92% | > 25000 nM | –
5 | COC(=O)N(CC(=O)O)Cc1cccc(OCc2nc(-c3ccc(Cl)cc3)oc2C)c1 | 82% | – | 79% | – | Activity (Hamster [1]): 230%; half-life [3]: 3.2 h; clearance [4]: 4.3 mL/min/kg; Activity (Hamster [6]): 77%; Vd [7]: 0.7 L/kg; MRT [10]: 2.8 h; Emax (Cricetulus griseus): 83%; Activity (Hamster [12]): 277%; Activity (Hamster [15]): 20%
6 | COC(=O)N(CC(=O)O)Cc1cccc(OCc2coc(-c3ccccc3)n2)c1 | – | 1230 nM | 105% | > 25000 nM | –
7 | COC(=O)N(CC(=O)O)[C@@H](C)c1cccc(OCc2coc(-c3ccc(C)cc3)n2)c1 | 130% | 87 nM | 87% | 20700 nM | –
8 | COC(=O)N(CC(=O)O)Cc1cccc(OCc2coc(-c3ccc(F)cc3)n2)c1 | – | 235 nM | 88% | > 25000 nM | –
9 | COC(=O)N(CC(=O)O)Cc1cccc(OCc2csc(-c3cccc(Cl)c3)n2)c1 | 54% | 1450 nM | 117% | 4020 nM | –
10 | COC(=O)N(CC(=O)O)Cc1cccc(OCc2csc(-c3ccc(Cl)cc3)n2)c1 | 35% | 90 nM | 90% | 4690 nM | –
11 | COC(=O)N(CC(=O)O)Cc1cccc(OCc2coc(-c3ccc(F)cc3F)n2)c1 | – | 1090 nM | 78% | > 25000 nM | –
12 | COC(=O)N(CC(=O)O)Cc1cccc(OCc2csc(-c3ccccc3Cl)n2)c1 | 55% | > 2500 nM | – | 5040 nM | –
13 | Cc1ccc(F)c(OC(=O)N(CC(=O)O)[C@@H](C)c2cccc(OCc3coc(-c4ccc(Cl)cc4)n3)c2)c1 | 58% | 471 nM | 56% | 710 nM | –

The remaining molecules from weak to strong by EC50 [8], led by results:

Row | Emax [5] | EC50 [8] | Emax [11] | EC50 [14] | SMILES | other results
14 | 189% | 73 nM | 65% | > 8300 nM | COC(=O)N(CC(=O)O)[C@@H](C)c1cccc(OCc2coc(-c3ccc(Cl)cc3)n2)c1 | –
15 | 34% | 68 nM | 74% | 4810 nM | COC(=O)N(CC(=O)O)Cc1cccc(OCc2coc(-c3ccc(C(F)(F)F)cc3)n2)c1 | –
16 | 62% | 66 nM | 69% | 970 nM | COc1ccc(OC(=O)N(CC(=O)O)[C@@H](C)c2cccc(OCc3coc(-c4ccc(Cl)cc4)n3)c2)cc1 | –
17 | 46% | 64 nM | 78% | 9190 nM | COC(=O)N(CC(=O)O)Cc1cccc(OCc2coc(-c3ccc(Cl)cc3)n2)c1 | Activity (Hamster [1]): 505%; concentration [2]: 83.8 µM; half-life [3]: 4.6 h; clearance [4]: 0.7 mL/min/kg; Activity (Hamster [6]): 84%; concentration [16]: 72.9 µM; Vd [7]: 0.2 L/kg; EC50 [9]: 979 nM; MRT [10]: 10.7 h; Emax (Cricetulus griseus): 84%; Activity (Hamster [12]): 192%; bioavailability [13]: 75%; Activity (Hamster [15]): 44%
18 | 74% | 51 nM | 64% | 1440 nM | COc1cc(OC(=O)N(CC(=O)O)[C@@H](C)c2cccc(OCc3coc(-c4ccc(Cl)cc4)n3)c2)ccc1F | –
19 | 73% | 46.6 nM | 73% | 3440 nM | COC(=O)N(CC(=O)O)Cc1cccc(OCc2csc(-c3ccc(C(F)(F)F)cc3)n2)c1 | Activity (Hamster [1]): 308%; concentration [2]: 86.8 µM; half-life [3]: 7.9 h; clearance [4]: 0.5 mL/min/kg; Activity (Hamster [6]): 72%; Vd [7]: 0.3 L/kg; EC50 [9]: 811 nM; MRT [10]: 6 h; Emax (Cricetulus griseus): 65%; Activity (Hamster [12]): 126%; bioavailability [13]: 75%; Activity (Hamster [15]): 52%
20 | 84% | 41.8 nM | 71% | 9290 nM | COC(=O)N(CC(=O)O)Cc1cccc(OCc2csc(-c3ccc(C)cc3)n2)c1 | –
21 | 94% | 29.9 nM | 85% | 15600 nM | COC(=O)N(CC(=O)O)Cc1cccc(OCc2coc(-c3ccc(C)cc3)n2)c1 | –
22 | 83% | 22 nM | 62% | 571 nM | Cc1cccc(OC(=O)N(CC(=O)O)[C@@H](C)c2cccc(OCc3coc(-c4ccc(Cl)cc4)n3)c2)c1 | –
23 | 95% | 13 nM | 69% | 772 nM | COc1cccc(OC(=O)N(CC(=O)O)[C@@H](C)c2cccc(OCc3coc(-c4ccc(Cl)cc4)n3)c2)c1 | Activity (Hamster [6]): 49%; EC50 [9]: 66 nM; Emax (Cricetulus griseus): 71%; Activity (Hamster [15]): 39%
